ChEMBL document CHEMBL1151172, “Further labdane and kaurane diterpenoids and other constituents from Plectranthus fruticosus” (2004)
Values after ≈ are worked out from the molar mass of the structure shown. Active and inactive are the calls of the source. No cut-off for these calls is given here.

Key:
[1] = tested on: Pseudomonas aeruginosa; test: Antimicrobial activity against Pseudomonas aeruginosa ATCC 27853 by serial broth microdilution method; format: functional, organism-based
Outline: (§1)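 MIC by NCCLS serial broth microdilution in Mueller-Hinton broth. Compounds dissolved in DMSO and tested at graded concentrations from 250 to 7.8 µg/mL. A solvent blank was included.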

[2] = tested on: Escherichia coli; test: Antimicrobial activity against Escherichia coli ATCC 25922 by serial broth microdilution method; format: functional; outline: as §1
[3] = tested on: Candida albicans; test: Antimicrobial activity against Candida albicans CIP 3153A by serial broth microdilution method; format: functional, organism-based
Outline: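 Yeast MIC by serial broth microdilution following NCCLS, using YMA medium. Compounds were dissolved in DMSO and tested over graded concentrations from 250 to 7.8 µg/mL, with a solvent blank.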

[4] = tested on: Staphylococcus aureus; test: Antimicrobial activity against Staphylococcus aureus ATCC 25923 by serial broth microdilution method; format: functional; outline: as §1

Compound	Activity [1]	Activity [2]	Activity [3]	MIC [4]	MIC [2]
C=C1C[C@]23C[C@H]1[C@@H](OC(C)=O)C[C@H]2[C@]1(C)CCC[C@@](C)(C(=O)O)[C@H]1C[C@H]3O	inactive	inactive	inactive		
COC(=O)[C@]1(C)CCC[C@@]2(C)[C@@H]3C[C@H](OC(C)=O)[C@@H]4C[C@]3(C=C4C)[C@H](O)C[C@@H]21	inactive	inactive	inactive		
C=C1[C@H]2C[C@@]3(CC[C@H]4[C@@](C)(CCC[C@@]4(C)C(=O)OC)[C@@H]3C[C@@H]2OC(C)=O)[C@H]1O	inactive	inactive	inactive		
C[C@@]12CCC[C@@](C)(C(=O)O)[C@H]1C[C@@H](O)[C@@]13C[C@@H](CC[C@@H]21)[C@]1(C)O[C@@H]13	inactive	inactive	inactive		
COC(=O)[C@]1(C)CCC[C@@]2(C)[C@@H]3C[C@H](OC(C)=O)[C@@H]4C[C@]3(C=C4C=O)CC[C@@H]21	inactive	inactive	inactive	62.5 µg/mL (≈ 161 µM)	
C=C1C[C@@]23CC[C@H]4[C@@](C)(CCC[C@@]4(C)C(=O)OC)[C@@H]2C[C@H](O)[C@@H]1C3	inactive	inactive	inactive		
CC(=O)O[C@H]1C[C@@H]2[C@@]3(C=C(C=O)[C@H]1C3)CC[C@H]1[C@@]2(C)CCC[C@@]1(C)C(=O)O	inactive	inactive	inactive		
CC1=C[C@]23C[C@H]1CC[C@H]2[C@]1(C)CCC[C@@](C)(C(=O)O)[C@H]1C[C@H]3O	inactive	inactive	inactive		
C=C/C(C)=C\C[C@@H]1C(=C)CC[C@@H]2C(C)(C)[C@H](O)[C@@H](O)C[C@@]12C	inactive	inactive	inactive		
C=C1[C@H]2C[C@@]3(CC[C@H]4[C@@](C)(CCC[C@@]4(C)C(=O)O)[C@@H]3C[C@@H]2OC(C)=O)[C@H]1O	inactive	inactive	inactive		
COC(=O)[C@]1(C)CCC[C@@]2(C)[C@@H]3C[C@H](OC(C)=O)[C@@H]4C[C@@]3(CC[C@@H]21)[C@H]1O[C@]14C	inactive	inactive	inactive		
NC[C@H]1O[C@H](O[C@H]2[C@H](O)[C@@H](O[C@H]3O[C@H](CO)[C@@H](O)[C@H](N)[C@H]3O)[C@H](N)C[C@@H]2N)[C@H](O)[C@@H](O)[C@@H]1O [KANAMYCIN]				< 7.8 µg/mL	< 7.8 µg/mL
C=C1CC[C@@H]2[C@H]([C@H]3[C@H]1CC[C@@]3(O)CO)C2(C)C	inactive	inactive	inactive		
